For assay [1], the system named is Salmonella. In words: Antibacterial activity against Salmonella ATCC 12022 assessed as inhibition of bacterial growth by standard broth microdilution method. The format is functional. In short, it runs like this:
(§1)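 Broth microdilution in 96-well plates. Overnight culture (5 μl) moved into 5 ml fresh medium and grown to log phase, then diluted to 2 × 10^6 CFU ml−1. Each well received 100 μl cell suspension plus 100 μl of compound at various concentrations (200 μl final). Read-out was MIC. Run three times.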

For another assay, the system named is Escherichia coli. The experiment in a line: Antibacterial activity against Escherichia coli ATCC 25922 assessed as inhibition of bacterial growth by standard broth microdilution method. The format is functional. In short, it runs like this:
as §1

Assay [2] concerns Pseudomonas aeruginosa. In words: Antibacterial activity against Pseudomonas aeruginosa ATCC 27853 assessed as inhibition of bacterial growth by standard broth microdilution method. The format is functional. Put shortly: as §1
The next assay relates to Staphylococcus aureus. In words: Antibacterial activity against Staphylococcus aureus ATCC 25923 assessed as inhibition of bacterial growth by standard broth microdilution method. The format is functional. Put shortly:
as §1
(In general: Dilution methods test growth across graded concentrations, often in twofold steps.)

Assay [3] deals with Salmonella. In words: Antibacterial activity against Salmonella ATCC 12022 assessed as inhibition of bacterial growth at 0.5XMIC measured for 24 hrs by time-kill assay. The format is functional, organism-based.
Assay [4] concerns Pseudomonas aeruginosa. In words: Antibacterial activity against Pseudomonas aeruginosa ATCC 27853 assessed as inhibition of bacterial growth at 0.5XMIC measured for 24 hrs by time-kill assay. The format is functional, organism-based.
Assay [5] relates to Pseudomonas aeruginosa. The experiment in a line: Bacteriostatic activity against Pseudomonas aeruginosa ATCC 27853 at 1X to 4XMIC measured after 2 to 24 hrs by time-kill assay. The format is functional, organism-based. Particulars: time 2-24 hrs.
Assay [6] deals with Salmonella. In words: Antibacterial activity against Salmonella ATCC 12022 assessed as reduction in living bacterial cell counts at 1X to 4XMIC measured within 2 hrs by time-kill assay. The format is functional, organism-based.
The subject of assay [7] is Salmonella. The experiment in a line: Bacteriostatic activity against Salmonella ATCC 12022 at 1X to 4XMIC measured after 2 to 24 hrs by time-kill assay. It counts as functional, organism-based. Particulars: time 2-24 hrs.
For assay [8], the system named is Pseudomonas aeruginosa. In words: Antibacterial activity against Pseudomonas aeruginosa ATCC 27853 assessed as reduction in living bacterial cell counts at 1X to 4XMIC measured within 2 hrs by time-kill assay. The format is functional, organism-based.

In brackets after ≈: the same amount, converted by molar mass. Activity calls are given as the source filed them.

Take `CC1CCc2c(sc(NC(=O)c3c(F)cccc3F)c2C(=O)O)C1` (stereo unspecified): the MIC in the assay with Salmonella [1] was determined as 1.4 µM (≈ 0.492 µg/mL); with Escherichia coli it was 11.1 µM (≈ 3.9 µg/mL); with Pseudomonas aeruginosa [2], 1.4 µM (≈ 0.492 µg/mL); in the assay with Staphylococcus aureus, 1.4 µM (≈ 0.492 µg/mL).

For the molecule `CCC1CCc2c(sc(NC(=O)c3ccccc3)c2C(=O)O)C1` (stereo unspecified), the MIC in the assay on Salmonella [1] was determined as 0.73 µM (≈ 0.24 µg/mL); with Escherichia coli, 1.49 µM (≈ 0.491 µg/mL); with Pseudomonas aeruginosa [2], 0.73 µM (≈ 0.24 µg/mL); in the assay on Staphylococcus aureus it was 11.8 µM (≈ 3.9 µg/mL).

In the case of `CCC1CCc2c(sc(NC(=O)c3ccc([N+](=O)[O-])cc3)c2C(=O)O)C1` (stereo unspecified), the MIC in the assay with Salmonella [1] was 1.67 µM (≈ 0.625 µg/mL); in the assay on Escherichia coli, 6.68 µM (≈ 2.5 µg/mL); in the assay with Pseudomonas aeruginosa [2], 1.67 µM (≈ 0.625 µg/mL); in the assay with Staphylococcus aureus, 6.68 µM (≈ 2.5 µg/mL).

For `O=C(Nc1sc2c(c1C(=O)O)CCCC2)c1ccc(Cl)cc1`, the MIC with Salmonella [1], with Escherichia coli, with Pseudomonas aeruginosa [2] and in the assay on Staphylococcus aureus was 1.46 µM (≈ 0.49 µg/mL) each time.

For the molecule `CC1CCc2c(sc(NC(=O)c3ccc(F)cc3)c2C(=O)O)C1` (stereo unspecified), the MIC in the assay with Salmonella [1] turned out to be 1.47 µM (≈ 0.49 µg/mL); in the assay with Escherichia coli, 1.47 µM (≈ 0.49 µg/mL); in the assay with Pseudomonas aeruginosa [2], 0.72 µM (≈ 0.24 µg/mL); with Staphylococcus aureus it was 1.47 µM (≈ 0.49 µg/mL).

On to `CCC1CCc2c(sc(NC(=O)c3ccc(F)cc3F)c2C(=O)O)C1` (stereo unspecified), for which the MIC in the assay on Salmonella [1] turned out to be 1.71 µM (≈ 0.625 µg/mL); in the assay on Escherichia coli, 1.71 µM (≈ 0.625 µg/mL); with Pseudomonas aeruginosa [2], 1.71 µM (≈ 0.625 µg/mL); in the assay on Staphylococcus aureus, 3.42 µM (≈ 1.25 µg/mL).

As to `Cc1ccc(C(=O)Nc2sc3c(c2C(=O)O)CCC(C)C3)c(C)c1` (stereo unspecified), the MIC was determined as 1.43 µM (≈ 0.491 µg/mL) in the assay on Salmonella [1], 5.69 µM (≈ 1.95 µg/mL) in the assay with Escherichia coli, 1.43 µM (≈ 0.491 µg/mL) in the assay on Pseudomonas aeruginosa [2] and 1.43 µM (≈ 0.491 µg/mL) with Staphylococcus aureus.

Take `O=C(O)c1cn(C2CC2)c2cc(N3CCNCC3)c(F)cc2c1=O` [CIPROFLOXACIN]: the MIC in the assay on Salmonella [1] turned out to be 2.54 µM (≈ 0.842 µg/mL); in the assay with Escherichia coli, 1.27 µM (≈ 0.421 µg/mL); with Pseudomonas aeruginosa [2], 10.1 µM (≈ 3.35 µg/mL).

`CC1CCc2c(sc(NC(=O)c3cc(Cl)ccc3F)c2C(=O)O)C1` (stereo unspecified): the MIC amounted to 1.33 µM (≈ 0.489 µg/mL) in the assay on Salmonella [1], 1.33 µM (≈ 0.489 µg/mL) in the assay on Escherichia coli, 1 µM (≈ 0.368 µg/mL) in the assay with Pseudomonas aeruginosa [2] and 2.66 µM (≈ 0.978 µg/mL) in the assay with Staphylococcus aureus.

In the case of `CCC1CCc2c(sc(NC(=O)c3ccccc3Cl)c2C(=O)O)C1` (stereo unspecified), the MIC in the assay with Salmonella [1], in the assay with Escherichia coli, in the assay on Pseudomonas aeruginosa [2] and in the assay with Staphylococcus aureus was 1.72 µM (≈ 0.626 µg/mL) throughout.

Turning to `CCC1CCc2c(sc(NC(=O)c3ccc(C)cc3C)c2C(=O)O)C1` (stereo unspecified), the MIC with Salmonella [1] was 1.75 µM (≈ 0.626 µg/mL); with Escherichia coli it was 3.5 µM (≈ 1.25 µg/mL); with Pseudomonas aeruginosa [2] it was 1.75 µM (≈ 0.626 µg/mL); in the assay on Staphylococcus aureus, 3.5 µM (≈ 1.25 µg/mL).

Turning to `COc1ccc(C(=O)Nc2sc3c(c2C(=O)O)CCC(C)C3)cc1` (stereo unspecified), the MIC in the assay on Salmonella [1] came out at 90.6 µM (≈ 31.3 µg/mL); in the assay on Escherichia coli, 1.42 µM (≈ 0.49 µg/mL); in the assay with Pseudomonas aeruginosa [2] it was 45.3 µM (≈ 15.6 µg/mL); in the assay on Staphylococcus aureus, 1.42 µM (≈ 0.49 µg/mL).

For the molecule `CCC1CCc2c(sc(NC(=O)c3cccc([N+](=O)[O-])c3F)c2C(=O)O)C1` (stereo unspecified), the MIC was 19.9 µM (≈ 7.82 µg/mL) in the assay on Salmonella [1], 19.9 µM (≈ 7.82 µg/mL) in the assay with Escherichia coli, 0.61 µM (≈ 0.239 µg/mL) in the assay on Pseudomonas aeruginosa [2] and 1.25 µM (≈ 0.491 µg/mL) in the assay with Staphylococcus aureus.

With `CC1CCc2c(sc(NC(=O)c3ccccc3)c2C(=O)O)C1` (stereo unspecified), the MIC turned out to be 1.56 µM (≈ 0.492 µg/mL) with Salmonella [1], 1.56 µM (≈ 0.492 µg/mL) with Escherichia coli, 1.56 µM (≈ 0.492 µg/mL) in the assay on Pseudomonas aeruginosa [2] and 99.2 µM (≈ 31.3 µg/mL) in the assay with Staphylococcus aureus.

Turning to GENTAMICIN, the MIC in the assay on Staphylococcus aureus worked out at 1.27 µM.

Regarding `CC1CCc2c(sc(NC(=O)c3ccccc3I)c2C(=O)O)C1` (stereo unspecified), the result with Salmonella [3] and in the assay on Pseudomonas aeruginosa [4] was inactive. Also, the MIC was 0.54 µM (≈ 0.238 µg/mL) in the assay with Salmonella [1], 1.11 µM (≈ 0.49 µg/mL) with Escherichia coli, 1 µM (≈ 0.441 µg/mL) with Pseudomonas aeruginosa [2] and 1.11 µM (≈ 0.49 µg/mL) in the assay with Staphylococcus aureus. Also, the outcome in the assay with Pseudomonas aeruginosa [5], in the assay on Salmonella [6], in the assay with Salmonella [7] and in the assay on Pseudomonas aeruginosa [8] was Active.

Turning to `CCC1CCc2c(sc(NC(=O)c3ccc(F)cc3)c2C(=O)O)C1` (stereo unspecified), the MIC with Salmonella [1] worked out at 7.19 µM (≈ 2.5 µg/mL); with Escherichia coli it was 1.8 µM (≈ 0.625 µg/mL); in the assay with Pseudomonas aeruginosa [2], 7.19 µM (≈ 2.5 µg/mL); in the assay with Staphylococcus aureus, 1.8 µM (≈ 0.625 µg/mL).

Regarding `CC1CCc2c(sc(NC(=O)c3ccc(F)cc3F)c2C(=O)O)C1` (stereo unspecified), the MIC in the assay on Salmonella [1] was found to be 11.1 µM (≈ 3.9 µg/mL); in the assay with Escherichia coli, 22.2 µM (≈ 7.82 µg/mL); with Pseudomonas aeruginosa [2] it was 11.1 µM (≈ 3.9 µg/mL); in the assay with Staphylococcus aureus, 1.4 µM (≈ 0.492 µg/mL).

As for `CCC1CCc2c(sc(NC(=O)c3ccc(Cl)cc3)c2C(=O)O)C1` (stereo unspecified), the MIC in the assay on Salmonella [1] is 1.72 µM (≈ 0.626 µg/mL); with Escherichia coli, 3.44 µM (≈ 1.25 µg/mL); in the assay on Pseudomonas aeruginosa [2], 3.44 µM (≈ 1.25 µg/mL); in the assay with Staphylococcus aureus, 3.44 µM (≈ 1.25 µg/mL).

As for `Cc1c(C(=O)Nc2sc3c(c2C(=O)O)CCC(C)C3)cccc1[N+](=O)[O-]` (stereo unspecified), the MIC with Salmonella [1] came to 1.31 µM (≈ 0.49 µg/mL); in the assay on Escherichia coli it was 0.64 µM (≈ 0.24 µg/mL); in the assay on Pseudomonas aeruginosa [2] it was 1.31 µM (≈ 0.49 µg/mL); in the assay with Staphylococcus aureus, 83.6 µM (≈ 31.3 µg/mL).

`CCC1CCc2c(sc(NC(=O)c3cc([N+](=O)[O-])cc([N+](=O)[O-])c3)c2C(=O)O)C1` (stereo unspecified): the MIC in the assay with Salmonella [1] worked out at 1.49 µM (≈ 0.625 µg/mL); with Escherichia coli, 1.49 µM (≈ 0.625 µg/mL); in the assay with Pseudomonas aeruginosa [2], 1.49 µM (≈ 0.625 µg/mL); in the assay on Staphylococcus aureus, 2.98 µM (≈ 1.25 µg/mL).

The term MIC denotes the smallest concentration in the dilution series that meets the test's criterion for growth inhibition.
